From ChEMBL document CHEMBL1124191, “Design of rat renin inhibitory peptides” (J Med Chem, 1988)
Where a SMILES comes first, the peptide text is derived from it. [ ]: non-standard residue; d: D form. Sta = CC(C)C[C@H](N)[C@@H](O)CC(=O)O

Legend:
Rattus norvegicus [1] = test: Compound evaluated for decrease in mean arterial pressure at a minimal dose of 100 ug/kg in rats; format: functional, Artery
Renin [2] = molecular target: T1, Renin (Homo sapiens, UniProt P00797); test: Compound was tested for its inhibitory activity against human plasma renin; format: cell-free
T1 sequence (P00797 whole entry): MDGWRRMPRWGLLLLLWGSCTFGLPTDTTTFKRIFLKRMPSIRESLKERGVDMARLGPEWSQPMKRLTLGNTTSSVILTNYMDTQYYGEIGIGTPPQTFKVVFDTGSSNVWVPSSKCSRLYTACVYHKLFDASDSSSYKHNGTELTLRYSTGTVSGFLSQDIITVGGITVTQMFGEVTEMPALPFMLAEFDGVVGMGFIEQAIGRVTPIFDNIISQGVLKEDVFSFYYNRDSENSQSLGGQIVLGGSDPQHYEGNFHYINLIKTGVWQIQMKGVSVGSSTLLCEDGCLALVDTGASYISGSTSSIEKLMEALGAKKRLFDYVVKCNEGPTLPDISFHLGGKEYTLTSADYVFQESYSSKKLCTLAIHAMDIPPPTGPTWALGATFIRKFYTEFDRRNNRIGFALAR

Rattus norvegicus [3] = test: Compound evaluated for decrease in mean arterial pressure at a minimal dose of 3 ug/kg in rats; format: functional, Artery
Renin [4] = molecular target: T2, Renin (Rattus norvegicus, UniProt P08424); test: Inhibitory activity against rat plasma renin in vitro.; format: cell-free
T2 sequence (P08424 whole entry): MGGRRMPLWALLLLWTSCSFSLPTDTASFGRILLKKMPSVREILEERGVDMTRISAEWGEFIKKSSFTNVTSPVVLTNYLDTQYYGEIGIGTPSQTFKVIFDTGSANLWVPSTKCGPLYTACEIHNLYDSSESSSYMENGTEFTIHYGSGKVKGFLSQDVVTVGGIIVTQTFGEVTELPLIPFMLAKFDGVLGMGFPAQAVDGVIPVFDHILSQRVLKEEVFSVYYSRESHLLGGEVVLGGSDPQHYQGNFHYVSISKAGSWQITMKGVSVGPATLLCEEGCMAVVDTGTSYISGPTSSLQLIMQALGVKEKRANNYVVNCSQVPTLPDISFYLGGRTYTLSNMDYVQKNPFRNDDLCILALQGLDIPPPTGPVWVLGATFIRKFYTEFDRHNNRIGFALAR
Procedure, shortened: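 Pooled EDTA rat plasma with added PMSF 5 mM, 8-hydroxyquinoline 3 mM and extra EDTA 5 mM, at pH 7.4, mixed with serial 1:10 peptide dilutions (Tris/DMSO), split, and incubated 1 h at 37 and 0 °C.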

Structure (SMILES) | IC50 (Renin [2]) [nM] | IC50 (Renin [4]) [nM] | also measured
CC(=O)N[C@@H](Cc1c[nH]cn1)C(=O)N1CCC[C@H]1C(=O)N[C@@H](Cc1ccccc1)C(=O)N[C@@H](Cc1c[nH]cn1)C(=O)N[C@@H](CC(C)C)[C@@H](O)CC(=O)N[C@@H](CC(C)C)C(=O)N[C@@H](Cc1ccccc1)C(N)=O | – | – | Decrease (Rattus norvegicus [1]): 13.2%
CC(=O)N[C@@H](Cc1cnc[nH]1)C(=O)N1CCC[C@@H]1C(=O)N[C@@H](Cc1ccccc1)C(=O)N[C@@H](Cc1cnc[nH]1)C(=O)N[C@@H](CC(C)C)[C@@H](O)CC(=O)N[C@@H](CC(C)C)C(=O)N[C@@H](Cc1ccccc1)C(N)=O | 14 | – | –
CC(=O)N[C@@H](Cc1c[nH]cn1)C(=O)N1CCC[C@H]1C(=O)N[C@@H](Cc1ccccc1)C(=O)N[C@H](C(=O)N[C@@H](CC(C)C)[C@@H](O)CC(=O)N[C@@H](CC(C)C)C(=O)N[C@@H](Cc1ccccc1)C(N)=O)C(C)C | – | – | Decrease (Rattus norvegicus [3]): 4.9%
CC(=O)N[C@@H](Cc1cnc[nH]1)C(=O)N1CCC[C@@H]1C(=O)N[C@@H](Cc1ccccc1)C(=O)N[C@H](C(=O)N[C@@H](CC(C)C)[C@@H](O)CC(=O)N[C@@H](CC(C)C)C(=O)N[C@@H](Cc1ccccc1)C(N)=O)C(C)C | 3.2 | – | –
CC(=O)N[C@@H](Cc1cnc[nH]1)C(=O)N1CCC[C@@H]1C(=O)N[C@@H](Cc1ccccc1)C(=O)N[C@@H](Cc1cnc[nH]1)C(=O)N[C@@H](CC1CCCCC1)[C@@H](O)CC(=O)N[C@@H](CC(C)C)C(=O)N[C@@H](Cc1ccccc1)C(N)=O | 0.5 | – | –
CC(=O)N[C@@H](Cc1cnc[nH]1)C(=O)N1CCC[C@@H]1C(=O)N[C@@H](Cc1ccccc1)C(=O)N[C@H](C(=O)N[C@@H](CC1CCCCC1)[C@@H](O)CC(=O)N[C@@H](CC(C)C)C(=O)N[C@@H](Cc1ccccc1)C(N)=O)C(C)C | 15 | – | –
CC(C)C[C@H](NC(=O)C[C@H](O)[C@H](CC(C)C)NC(=O)[C@H](Cc1c[nH]cn1)NC(=O)[C@H](Cc1ccccc1)NC(=O)[C@@H]1CCCN1C(=O)[C@H](Cc1c[nH]cn1)NC(=O)[C@@H]1CCCN1)C(=O)N[C@@H](Cc1ccc(O)cc1)C(=O)N[C@@H](Cc1ccc(O)cc1)C(N)=O (H-PHPFH[Sta]LYY-NH2) | – | 775 | –
CC(C)C[C@H](NC(=O)[C@H](Cc1c[nH]cn1)NC(=O)[C@H](Cc1ccccc1)NC(=O)[C@@H]1CCCN1C(=O)[C@H](Cc1c[nH]cn1)NC(=O)[C@@H]1CCCN1)[C@@H](O)CC(=O)N[C@H](C(=O)N[C@H](C(N)=O)[C@@H](C)O)[C@@H](C)O (H-PHPFH[Sta]TT-NH2) | – | 105000 | –
CC(C)C[C@H](NC(=O)[C@H](Cc1cnc[nH]1)NC(=O)[C@H](Cc1ccccc1)NC(=O)[C@@H]1CCCN1C(=O)[C@H](Cc1cnc[nH]1)NC(=O)[C@@H]1CCCN1)[C@@H](O)CC(=O)N[C@@H](Cc1ccc(O)cc1)C(=O)N[C@@H](Cc1ccc(O)cc1)C(N)=O (H-PHPFH[Sta]YY-NH2) | – | 1600 | –
CC(C)C[C@H](NC(=O)[C@H](Cc1cnc[nH]1)NC(=O)[C@H](Cc1ccccc1)NC(=O)[C@@H]1CCCN1C(=O)[C@H](Cc1cnc[nH]1)NC(=O)[C@@H]1CCCN1)[C@@H](O)CC(=O)N[C@@H](Cc1ccc(O)cc1)C(=O)N[C@@H](Cc1ccc(O)cc1)C(=O)N[C@@H](CCCCN)C(N)=O (H-PHPFH[Sta]YYK-NH2) | – | 35000 | –
CC(C)C[C@H](NC(=O)[C@H](Cc1c[nH]cn1)NC(=O)[C@H](Cc1ccccc1)NC(=O)[C@@H]1CCCN1C(=O)[C@H](Cc1c[nH]cn1)NC(=O)[C@@H]1CCCN1)[C@@H](O)CC(=O)N[C@@H](Cc1ccc(O)cc1)C(=O)N[C@@H](Cc1ccc(O)cc1)C(=O)N[C@@H](CO)C(=O)N[C@@H](CCCCN)C(N)=O (H-PHPFH[Sta]YYSK-NH2) | – | 7900 | –
